Bioassay records as filed in PubChem.
SENP1 inh: blocks the human SENP1 SUMO protease catalytic domain; recombinant SENP1 catalytic domain, CyPet-SUMO1-YPet FRET cleavage; inhibition, % at 10 µM; actives 0.21% (n = 360,000); AID 624204;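 active means inhibition at least 30% at 10 µM, raw YFP signal under a set limit, fluorescence ratio 0.5 to 1.5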
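Assay system: hSENP1 catalytic domain, recombinant. Amount: SENP1 enzyme, 20 pM final. Schedule: 50 min reaction, RT, dark. Technique: FRET, CFP and YFP emission. Control set: no-enzyme wells low, DMSO-plus-enzyme wells high control.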
SENP8 block-1: inhibitors of human SENP8 protease. AID 2540. inhibition, % at 10 µM. purified SENP8, Z-RLRGG-aminoluciferin cleavage, luminescence. actives 1.2% (n = 330,000); in the data active means inhibition above about 50%
SENP7 inh: SENP7 protease inhibition. Q9BQF6. inhibition, % at 5 µM. recombinant SENP7, Z-RLRGG-aminoluciferin luminescence, 40 min. AID 434973. actives 1.5% (n = 330,000);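 active means inhibition above about 50% at the single test dose, limit read from the data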
SENP6 block: SENP6 protease inhibition | Q9GZR1 | Recombinant SENP6 catalytic domain, aminoluciferin luminescence | inhibition, % at 10 µM | actives 1.8% (n = 330,000);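 active means inhibition above about 50% at the single tested dose, limit read from the data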
Target sequence (Q9GZR1 628-1112 limits assumed): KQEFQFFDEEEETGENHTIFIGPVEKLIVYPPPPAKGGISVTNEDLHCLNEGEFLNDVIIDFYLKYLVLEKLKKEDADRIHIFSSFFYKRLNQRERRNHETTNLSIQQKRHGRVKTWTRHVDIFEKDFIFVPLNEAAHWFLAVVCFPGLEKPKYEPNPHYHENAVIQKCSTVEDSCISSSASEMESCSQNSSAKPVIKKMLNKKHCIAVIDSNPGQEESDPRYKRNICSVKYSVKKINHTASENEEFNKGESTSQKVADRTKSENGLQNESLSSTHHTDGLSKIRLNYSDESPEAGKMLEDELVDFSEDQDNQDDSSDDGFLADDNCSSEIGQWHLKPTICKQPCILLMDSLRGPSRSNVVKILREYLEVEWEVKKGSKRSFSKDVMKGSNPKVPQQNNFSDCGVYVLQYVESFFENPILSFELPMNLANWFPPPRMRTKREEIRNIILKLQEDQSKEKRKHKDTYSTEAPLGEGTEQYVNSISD
SENP8 block-2: SENP8 (human) protease inhibition. inhibition, % at 20 µM. actives 0.64% (n = 360,000). AID 602440. recombinant SENP8, Nedd8 substrate fluorescence; in the data active means inhibition mostly above about 40%, no sharp cut-off; inactive means mostly below about 27%
SENP8 confirm: confirmation of human SENP8 protease inhibitors; shares compounds with SENP7 inh; Recombinant SENP8, Z-RLRGG-aminoluciferin luminescence, 60 min; inhibition, % at 12.5 µM; actives 40% (n = 6,200); AID 488912;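 active means mean inhibition across replicates above about 50%, limit read from the data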
SENP6 conf: confirmation of human SENP6 protease inhibitors | AID 488915 | inhibition, % at 12.5 µM | recombinant SENP6, Z-RLRGG-aminoluciferin luminescence | shares compounds with SENP7 inh | actives 58% (n = 6,200)
SENP7 confirm: human SENP7 inhibition, confirmed | shares compounds with SENP7 inh | recombinant SENP7, Z-RLRGG-aminoluciferin luminescence, 40 min | inhibition, % at 12.5 µM | actives 69% (n = 6,200) | AID 488917
Casp3 SENP sel: selectivity test for SENP inhibitors: human caspase-3 inhibition | shares compounds with SENP7 inh | purified caspase-3, Z-DEVD-aminoluciferin luminescence, 60 min | inhibition, % at 12.5 µM | actives 60% (n = 6,200) | AID 488918;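 active means mean inhibition above about 50%, limit read from the data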
SENP luc ctr: interferes with luciferase luminescence in SENP counter-screen | inhibition, % at 12.5 µM | Pre-incubated SENP8/Z-RLRGG-aminoluciferin, luciferase luminescence interference | shares compounds with SENP7 inh | actives 39% (n = 6,200);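 active means mean inhibition above about 50% when retested at one dose, limit read from the data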
A number is an active result; . = inactive; / = not tested or not shown. The list is not random: actives were taken first. Their share in the collection is about 2.5%.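 How the source made its calls, unless noted: active means mean inhibition above about 50% in the one-dose retest (limit read from the data); inactive means the rest.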

SMILES	SENP1 inh	SENP8 block-1	SENP7 inh	SENP6 block	SENP8 block-2	SENP8 confirm	SENP6 conf	SENP7 confirm	Casp3 SENP sel	SENP luc ctr
O=C(O)c1cc(N/N=C/c2ccc3c(c2)OCO3)ccc1Cl	.	69.3	.	66.2	.	.	80.8	94.7	62.9	83.2
NS(=O)(=O)c1cccc(NC(=O)C(Cc2ccccc2)NC(=O)c2ccccc2)c1 (stereo not given)	.	.	.	.	.	/	/	/	/	/
CC(=O)c1ccc(N/C=C\C(=O)c2ccc(C)cc2)cc1	.	.	.	.	.	/	/	/	/	/
CN(C)c1ccc(C=Nc2ccccc2C(N)=O)cc1	.	89	96	93	.	.	90	101	95	.
Cc1cc(C)c(OCC(O)CN2CCN(c3ccccn3)CC2)c(C)c1 (stereo not given)	.	.	.	.	.	/	/	/	/	/
O=C(O)c1ccc(-c2noc(-c3cccc(Cl)c3)n2)cc1	.	98.1	96.5	97.0	.	98.3	99.0	101.8	97.6	94.7
O=c1c(Cc2c(F)cccc2Cl)c(O)ccn1CCCN1CCOCC1	.	.	.	.	.	/	/	/	/	/
NC(=O)C1CCN(C2=C(Cl)C(=O)c3ccccc3C2=O)CC1	.	.	.	50	.	.	75	.	.	.
CC1CCN(S(=O)(=O)c2ccc(C(=O)N3CCCC3C(=O)O)cc2)CC1 (stereo not given)	.	.	.	.	.	/	/	/	/	/
COC(=O)C1CCN(c2ccc(Cl)nn2)CC1	.	.	.	.	.	/	/	/	/	/
Cc1ccc(NS(=O)(=O)c2ccc(Cl)nc2)c(C)c1	.	.	.	.	.	/	/	/	/	/
COc1ccc(C2=Nc3ccccc3OC2)cc1	.	.	56	71	.	98	99	102	95	90
Cc1[nH][nH]c(=O)c1C(c1ccc(-c2ccc(C(=O)O)cc2)o1)c1c(C)[nH][nH]c1=O	.	/	/	/	.	/	/	/	/	/
CN(C)CCCN(C(=O)c1ccc(Br)s1)c1nc2cc3c(cc2s1)OCCO3	.	.	.	.	.	/	/	/	/	/
Cc1ccc(C(=O)COC(=O)c2cccs2)cc1	.	87	94	94	.	93	92	99	92	88
COC(=O)C1=C(C)N=c2s/c(=C/c3ccoc3)c(=O)n2C1c1ccccc1 (stereo not given)	.	.	.	.	.	/	/	/	/	/
COc1cc(-c2ccc(NC(C)=O)c(OC)c2)ccc1NC(C)=O	.	.	.	.	.	/	/	/	/	/
COc1cccc(-c2cnc(C(O)c3ccc(F)c(C)c3)[nH]2)c1 (stereo not given)	.	/	/	/	.	/	/	/	/	/
ON=C1c2ccccc2-c2ccc(F)cc21	.	/	/	/	.	/	/	/	/	/
O=C(ONc1ccc(N=NC(=O)c2ccccc2O)cc1)c1ccccc1	.	85	56	91	.	.	.	.	85	.
O=C(O)c1ccc(-c2nnc(-c3ccccc3)o2)cc1	.	95.2	98.4	99.0	.	.	96.8	101.4	96.5	81.3
COc1ccc(-c2cc(C(=O)Nc3ccccc3F)on2)cc1	.	.	69.8	.	.	.	.	.	.	.
COc1ccc2nc(NC(=O)CSc3cn[nH]n3)sc2c1	.	.	.	50	.	.	.	65	62	60
Cc1ccccc1-c1cc(-c2ccccc2O)n[nH]1	.	70.8	82.8	83.5	.	86.3	84.7	93.9	.	61.5
O=C(O)c1ccc(N/N=C/c2ccc3c(c2)OCO3)cc1	.	97.8	99.7	97.1	.	99.0	100.2	102.7	98.5	98.3
SMILES	SENP1 inh	SENP8 block-1	SENP7 inh	SENP6 block	SENP8 block-2	SENP8 confirm	SENP6 conf	SENP7 confirm	Casp3 SENP sel	SENP luc ctr
C/C(=N\Nc1ccccc1C(=O)O)c1ccncc1	.	52.4	52.0	71.7	.	64.6	60.5	87.9	82.1	68.5
O=C1/C(=C/c2ccco2)Cc2ccccc21	.	.	.	66	.	.	67	90	72	.
COc1cc([N+](=O)[O-])cc(/C=N/NC(=O)C(C)Nc2cccc3ccccc23)c1O (stereo not given)	.	.	.	68.0	.	.	.	.	.	.
O=C(Nc1ccc(N2CCCCC2)cc1)C(Cl)c1ccccc1 (stereo not given)	.	.	53.8	61.4	.	.	.	.	.	.
COc1ccc(C2C(C(C)=O)=C(O)C(=O)N2c2cccnc2)c(OC)c1 (stereo not given)	.	.	.	.	.	/	/	/	/	/
COc1cc(OC)c(C2Oc3nc(SC)nnc3-c3ccccc3N2C(C)=O)cc1OC (stereo not given)	.	.	.	.	.	/	/	/	/	/
CC1CCCC(N2CCN(S(=O)(=O)c3ccccc3)CC2)C1 (stereo not given)	.	.	.	.	.	/	/	/	/	/
CC(=O)c1c(O)cc(O)cc1CC(=O)O	.	.	.	.	.	/	/	/	/	/
O=C(NCCN1CCC(n2c(=O)[nH]c3ccccc32)CC1)c1cccnc1Cl	.	/	/	/	.	/	/	/	/	/
Oc1ccccc1-c1cc(-c2ccc(F)cc2)n[nH]1	.	88.5	93.6	94.2	.	93.6	94.2	100.0	71.6	79.9
O=C(O)CN1C(=O)/C(=C/C=C/c2ccccc2)SC1=S	.	.	.	.	.	/	/	/	/	/
CC(=NNC(=O)c1ccncc1)c1ccccc1Cl	.	/	/	/	.	/	/	/	/	/
CCOc1ccc(OCc2ccc(C(=O)O)o2)cc1	.	94	96	97	.	96	99	102	80	97
O=C(Nc1cccc(-c2ccc(N3CCOCC3)nn2)c1)c1ccc(Cl)cc1	.	.	.	.	.	/	/	/	/	/
Cc1ccc(-c2cc(-c3ccc(F)cc3)n[nH]2)c(O)c1	.	78.8	75.5	83.3	.	86.3	85.5	95.4	.	76.1
COc1cc(CNC(=O)C2CC2)ccc1OCc1ccccc1	.	.	.	55	.	.	.	78	76	.
C=C(C)CN(CC)c1nc(N)c2c(N)nc3c(c2c1C#N)CC(=O)N3C12CC3CC(CC(C3)C1)C2	.	86	.	85	.	.	.	.	.	.
Cc1ccc(CCN2CC(C(=O)NCc3ccc4c(c3)OCO4)CC2=O)cc1 (stereo not given)	.	.	.	67	.	.	.	.	.	.
COc1ccc(/C=C2/SC(=S)N(CCC(=O)O)C2=O)cc1	.	98	85	98	.	98	100	104	65	81
Cc1ccnc(Nc2nc3ccccc3o2)n1	.	67	73	77	.	.	54	88	90	.
